Legend:
[1] = test system: L1210; assay: In vitro antitumor activity against murine L1210 cell line at 72 h; type: functional; conditions: Mus musculus, L1210, 72 h; read-out: ID50 (the source's name)
[2] = test system: P388; assay: In vitro antitumor activity against murine doxorubicin resistant P388 cell line at 72 h; type: functional; conditions: Mus musculus, P388, 72 h; read-out: ID50 (the source's name)
[3] = test system: HeLa; assay: In vitro antitumor activity against human HeLa cell line at 72 h; type: functional; conditions: read-out: ID50 (the source's name)
Outline: (§1)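 Human HeLa (cervix carcinoma) and KB (oral epidermoid carcinoma) monolayers in Eagle's MEM with nonessential amino acids, Earle's BSS, 10% fetal calf serum and penicillin/streptomycin/kanamycin. Exponentially growing cells (5×10^5) were exposed to varying drug concentrations for 72 or 144 h and counted by Coulter counter. ID50 is the concentration giving 50% growth inhibition versus untreated controls.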

[4] = test system: HeLa; assay: In vitro antitumor activity against human HeLa cell line at 144 h; type: functional; conditions: read-out: ID50 (the source's name); outline: as §1
[5] = test system: KB; assay: In vitro antitumor activity against human KB cell line at 72 h; type: functional; conditions: read-out: ID50 (the source's name); outline: as §1
[6] = molecular target: T1, Adenosine deaminase (Homo sapiens, UniProt P00813); assay: Inhibition constant (Ki) against Human erythrocyte adenosine deaminase
T1 sequence (P00813 whole entry): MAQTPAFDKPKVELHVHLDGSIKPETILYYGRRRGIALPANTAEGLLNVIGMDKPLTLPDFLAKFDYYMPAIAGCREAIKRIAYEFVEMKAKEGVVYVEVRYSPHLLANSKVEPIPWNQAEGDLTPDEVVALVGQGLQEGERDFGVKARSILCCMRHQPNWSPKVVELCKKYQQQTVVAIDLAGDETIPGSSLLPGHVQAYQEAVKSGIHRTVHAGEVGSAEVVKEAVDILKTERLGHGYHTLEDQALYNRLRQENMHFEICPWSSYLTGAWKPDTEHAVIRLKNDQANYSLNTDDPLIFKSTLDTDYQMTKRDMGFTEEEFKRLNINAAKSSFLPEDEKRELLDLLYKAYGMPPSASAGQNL

[7] = test system: P388; assay: In vitro antitumor activity against murine P388 cell line at 72 h; type: functional; conditions: Mus musculus, P388, 72 h; read-out: ID50 (the source's name)
[8] = test system: KB; assay: In vitro antitumor activity against human KB cell line at 144 h; type: functional; conditions: read-out: ID50 (the source's name); outline: as §1
[9] = molecular target: T2, Adenosine deaminase (Bos taurus, UniProt P56658); assay: Inhibition constant (Ki) against calf intestine adenosine deaminase
T2 sequence (P56658 whole entry): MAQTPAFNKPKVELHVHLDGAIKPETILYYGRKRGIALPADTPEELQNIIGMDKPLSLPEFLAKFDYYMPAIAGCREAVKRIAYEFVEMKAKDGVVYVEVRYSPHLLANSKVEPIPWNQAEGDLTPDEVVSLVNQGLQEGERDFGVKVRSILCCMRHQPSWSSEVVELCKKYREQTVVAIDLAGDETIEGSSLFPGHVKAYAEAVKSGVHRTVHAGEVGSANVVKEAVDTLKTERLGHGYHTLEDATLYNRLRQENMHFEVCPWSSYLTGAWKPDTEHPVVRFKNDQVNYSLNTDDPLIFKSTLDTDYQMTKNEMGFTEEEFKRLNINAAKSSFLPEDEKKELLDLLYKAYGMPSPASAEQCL

[10] = test system: HeLa; assay: In vitro antitumor activity against human HeLa cell line at 144 hr; type: functional; conditions: read-out: ID50 (the source's name); outline: as §1
[11] = test system: P388; assay: In vitro antitumor activity against murine doxorubicin-resistant P388 cell line at 72 h; type: functional; conditions: Mus musculus, P388, 72 h; read-out: ID50 (the source's name)

| SMILES | IC50 [1] | IC50 [2] | IC50 [3] | IC50 [4] | IC50 [5] | Ki [6] | IC50 [7] | IC50 [8] | Ki [9] | IC50 [10] | IC50 [11] |
| --- | --- | --- | --- | --- | --- | --- | --- | --- | --- | --- | --- |
| CCCCCCC(C(C)O)n1cnc2c(N)nccc21 (centres undefined) | 18.6 µM | 19.2 µM | 142 µM | 18.6 µM | 31.9 µM | 0.0063 µM | 21.8 µM | 5.5 µM |  |  |  |
| CCCCCCC(C(C)O)n1ccc2c(N)ncnc21 (centres undefined) | 18.4 µM | 3.8 µM | 60.4 µM | 4.7 µM | 20.7 µM | 180 µM | 20.7 µM | 8.5 µM | 400 µM |  |  |
| CCCCCC[C@@H]([C@@H](C)O)n1cnc2c(N)ncnc21 [EHNA] | 22.9 µM | 13.4 µM | 179 µM | 23.4 µM | 81.6 µM | 0.0043 µM | 27.2 µM | 46.3 µM |  |  |  |
| CCCCCCC(C(C)O)n1cnc2c(N)cccc21 (centres undefined) | 26.8 µM |  | 38.3 µM |  | 32.8 µM | 15 µM | 62.9 µM | 30.1 µM | 71 µM | 18.6 µM | 47.9 µM |
| CCCCCCC(C(C)O)n1cnc2c(N)ccnc21 (centres undefined) | 49.1 µM | 38.2 µM | 112 µM | 21.8 µM | 49.1 µM | 0.12 µM | 98.2 µM | 30 µM |  |  |  |
| Nc1ncnc2c1ncn2[C@@H]1O[C@H](CO)[C@@H](O)[C@@H]1O [VIDARABINE] | 23.6 µM |  | 46 µM |  | 89.8 µM |  | 12.7 µM | 25.4 µM |  | 27.7 µM | 10.8 µM |
